Assay results as given in ChEMBL document CHEMBL4219242, “Furoxans (Oxadiazole-4 N-oxides) with Attenuated Reactivity are Neuroprotective, Cross the Blood Brain Barrier, and Improve Passive Avoidance Memory” (J Med Chem, 2018).
Calls of active or inactive are those of the source.

Key:
[1] = Ratio of drug uptake in C57BL/6 mouse brain to plasma at 20 mg/kg, po measured after 1 to 12 hrs by LC-MS/MS analysis; format: ADME, organism-based; details: read-out: BPR
Outline: (§1)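 Brain:plasma ratio taken from forebrain and plasma levels in C57BL/6 mice dosed at 20 mg/kg (ip in saline/1% DMSO or po in sesame oil), sampled at 1, 2 or 12 h. Samples extracted by SPE with the d4 internal standard and measured by LC-MS/MS MRM. Mean ± SEM; routes compared by unpaired t test.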

[2] = Ratio of drug uptake in C57BL/6 mouse brain to plasma at 20 mg/kg, ip measured after 1 to 12 hrs by LC-MS/MS analysis; format: ADME, organism-based; details: read-out: BPR; outline: as §1
Mus musculus [3] = experiment: Effect on Erk phosphorylation in hippocampal tissue of scopolamine-induced C57BL/6 mouse memory deficit model at 20 mg/kg, ip treated for 2 hrs prior to test followed by scopolamine challenge 30 mins prior to test by Western blot analysis; format: organism-based; details: in vivo
Outline: (§2)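 C57BL/6 mice (N = 8 per cohort, blinded) received the HCl salt at 20 mg/kg ip (saline/1% DMSO) or vehicle 2 h before sacrifice, and scopolamine at 1 mg/kg ip or saline 30 min before sacrifice. Hippocampal lysates were run on 10−20% Tris-glycine gels and transferred to PVDF. Blots were probed with pCREB Ser133, CREB, p-ERK1/2 Thr202/Tyr204 and ERK1/2 antibodies, normalised to GAPDH and expressed as phospho:total.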

PC-12 [4] = experiment: Neuroprotective activity against oxygen glucose deprivation-induced cell death in rat PC12 cells assessed as change in cell viability at 25 uM after 24 hrs by MTT assay relative to control; format: functional
Outline: (§3)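 Undifferentiated PC12 cells (passage 12−14), 1 × 10^6 plated overnight in DMEM/F12 with 5% FBS and 5% horse serum. OGD: glucose-free HBSS under argon in an anaerobic chamber, 1.5 h at 37 °C. Reoxygenated in fresh growth medium with compound or DMSO vehicle for 24 h at 37 °C. Viability by MTT (0.5 mg/mL, 4 h), DMSO-solubilised, A540. % change vs vehicle control; mean ± SEM, n=3, triplicate experiments.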

[5] = Drug uptake in C57BL/6 mouse brain at 20 mg/kg, ip or po measured after 1 to 12 hrs by LC-MS/MS analysis; format: ADME, organism-based; details: in vivo
Outline: (§4)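 Male C57BL/6 mice (n = 4 per group) given the HCl salt at 20 mg/kg, either by oral gavage in sesame oil or ip in 0.9% NaCl with 1% DMSO. Sacrificed at 1, 2 or 12 h. Plasma (cardiac puncture, K2EDTA) and forebrain homogenate underwent solid-phase extraction with the d4 internal standard, then LC-MS/MS MRM quantitation against a spiked-brain calibration curve. Concentrations normalised to tissue weight; duplicate LC runs.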

PC-12 [6] = experiment: Neuroprotective activity against oxygen glucose deprivation-induced cell death in rat PC12 cells assessed as change in cell viability at 10 to 50 uM after 24 hrs cotreated with sGC inhibitor ODQ by MTT assay; format: functional, cell-based
Outline: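 OGD-exposed PC12 cells (90 min glucose-free HBSS under argon, 37 °C) treated for 24 h with compound with or without the sGC inhibitor ODQ (10 μM). MTT viability read-out (0.5 mg/mL, 4 h, A540). Mean ± SEM (n = 3) of duplicate experiments; one-way ANOVA with Dunnett's test against vehicle.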

[7] = Stability of the compound in pH 7.4 PBS buffer at 250 uM after 2 to 12 hrs in presence of excess free thiols by HPLC-PDA analysis; format: physicochemical; details: pH 7.4, 250 µM
Outline: (§5)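 Compound (250 μM) or N-ethylmaleimide control (250 μM) incubated with or without N-acetylcysteine (5 mM) in 50 mM PBS, pH 7.4, at 37 °C. Aliquots taken at 2 and 12 h were analysed by HPLC-PDA. Peak AUC at each analyte's λmax gave the remaining starting material.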

PC-12 [8] = experiment: Neuroprotective activity against oxygen glucose deprivation-induced cell death in rat PC12 cells assessed as change in cell viability at 10 uM after 24 hrs by MTT assay relative to control; format: functional; outline: as §3
PC-12 [9] = experiment: Neuroprotective activity against oxygen glucose deprivation-induced cell death in rat PC12 cells assessed as change in cell viability at 1 uM after 24 hrs by MTT assay relative to control; format: functional; outline: as §3
Mus musculus [10] = experiment: Effect on CREB phosphorylation in hippocampal tissue of scopolamine-induced C57BL/6 mouse memory deficit model at 20 mg/kg, ip treated for 2 hrs prior to test followed by scopolamine challenge 30 mins prior to test by Western blot analysis; format: organism-based; details: in vivo; outline: as §2
PC-12 [11] = experiment: Neuroprotective activity against oxygen glucose deprivation-induced cell death in rat PC12 cells assessed as change in cell viability after 24 hrs by resorufin-dye based assay; format: functional; details: PC-12, 24 h
Outline: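 PC12 cells (undifferentiated, passage 12−14) given OGD for 90 min (glucose-free HBSS, argon, 37 °C), then normoxic growth medium with compound at 0.1, 1, 5, 10, 25 or 50 μM for 24 h. PrestoBlue (10%, 30 min) fluorescence at 560/590 nm. Viability as percent change against vehicle-control mean; control plates without OGD were included.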

[12] = Half life in C57BL/6 mouse brain at 20 mg/kg, ip or po measured after 1 to 12 hrs by LC-MS/MS analysis; format: ADME, organism-based; outline: as §4
PC-12 [13] = experiment: Neuroprotective activity against oxygen glucose deprivation-induced cell death in rat PC12 cells assessed as reduction in cell viability at 50 uM after 24 hrs by MTT assay; format: functional, cell-based
PC-12 [14] = experiment: Cytotoxicity against rat PC12 cells assessed as reduction in cell viability at 50 uM after 24 hrs by MTT assay; format: cell-based; details: pc-12, 24 h
[15] = Half life in C57BL/6 mouse plasma at 20 mg/kg, ip or po measured after 1 to 12 hrs by LC-MS/MS analysis; format: ADME, organism-based; outline: as §4
[16] = Drug uptake in cytosol of rat PC12 cells at 25 after 24 hrs under oxygen glucose deprivation condition by LC-MS/MS analysis; format: ADME, subcellular, PC-12
Outline: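 After OGD (as in the neuroprotection assay), 1×10^6 PC12 cells were exposed to analyte at 25 μM for 24 h; a non-OGD plate served as control. Medium and cytosolic fractions (HEPES/NP-40 lysis buffer, 15 min at 0 °C, centrifuged) were diluted in 2% formic acid, spiked with the deuterated/nondeuterated partner as internal standard, and analysed by UPLC-MS/MS (MRM). AUCs were normalised to the internal standard.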

Mus musculus [17] = experiment: Effect on CREB phosphorylation in C57BL/6 mouse forebrain at 20 mg/kg, ip or po measured after 1 to 12 hrs by ELISA; format: organism-based; details: in vivo
Mus musculus [18] = experiment: Reversal of scopolamine-induced memory impairment in C57BL/6 mouse assessed as latency time to enter dark compartment at 20 mg/kg, ip administered 60 to 120 mins prior to training followed by scopolamine challenge 30 mins prior to training measured after 24 hrs (reference value: 63.5 +/- 30 sec); format: functional
Outline: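 Male C57BL/6 mice, habituated to confirm photophobia, were given the HCl salt (0.1–20 mg/kg ip in 0.9% NaCl/1% DMSO) 60 or 120 min before training, and scopolamine 1 mg/kg ip 30 min before training. Double-trial step-through training used a 0.5 mA, 3 s shock. Latency to enter the dark side was measured 24 h later (cut-off 300 s). n = 8–9; ANOVA with Dunnett's test.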

[19] = Drug uptake in C57BL/6 mouse plasma at 20 mg/kg, ip or po measured after 1 to 12 hrs by LC-MS/MS analysis; format: ADME, organism-based; details: in vivo; outline: as §4
[20] = Thiol reactivity of the compound in pH 7.4 PBS buffer at 250 uM after 2 to 12 hrs by HPLC-PDA analysis; format: physicochemical; details: pH 7.4, 250 µM; outline: as §5

Row | Compound | Activity (PC-12 [4]) | Activity (PC-12 [8]) | Activity (PC-12 [9]) | also measured
1 | CC1CCN(Cc2no[n+]([O-])c2-c2ccc(F)cc2)CC1 | 41% | 46% | -3% | Kp [1]: 1.49; Kp [2]: 0.68; Activity (Mus musculus [3]): Non-Toxic; Drug uptake [5]: Active; Activity (PC-12 [6]): inactive; Stability [7]: Stable; Activity (Mus musculus [10]): Non-Toxic; EC50 (PC-12 [11]): 1.9 µM; half-life [12]: 0.833 h; Activity (PC-12 [13]): inactive; Activity (PC-12 [14]): Non-Toxic; half-life [15]: 1.83 h; Drug uptake [16]: Active; Activity (Mus musculus [17]): Non-Toxic; Time (Mus musculus [18]): 237 s; Drug uptake [19]: Active
2 | [2H]C1([2H])CC(C)CC([2H])([2H])N1Cc1no[n+]([O-])c1-c1ccc(F)cc1 | 7% | 20% | 8% | Drug uptake [16]: Active
3 | CC1CCN(Cc2c(-c3ccc(OC(F)F)cc3)no[n+]2[O-])CC1 | 108% | 86% | 54% | 
4 | CCN1C(=O)C=CC1=O [N-ETHYLMALEIMIDE] |  |  |  | Drug metabolism [20]: Metabolite_Detected
5 | Cc1ccc(-c2no[n+]([O-])c2CN2CCC(C)CC2)cc1 | 10% | 12% | 7% | 
6 | Cc1ccc(-c2c(CN3CCC(C)CC3)no[n+]2[O-])cc1 | 8% | 13% | 22% | 
7 | CC1CCN(Cc2no[n+]([O-])c2-c2ccc(Br)cc2)CC1 | 96% | 77% | 25% | 
8 | CC1CCN(Cc2no[n+]([O-])c2-c2ccccc2)CC1 | -11% | 6% | -21% | 
9 | CC1CCN(Cc2no[n+]([O-])c2-c2ccc(Cl)cc2)CC1 | 4% | 19% | -10% | 
10 | CC1CCN(Cc2c(-c3ccc(F)cc3)no[n+]2[O-])CC1 | 5% | 11% | 11% | 
11 | [2H]C1([2H])CC(C)CC([2H])([2H])N1Cc1c(-c2ccc(F)cc2)no[n+]1[O-] | -1% | 6% | 11% | 
12 | COc1ccc(-c2c(CN3CCC(C)CC3)no[n+]2[O-])cc1 | 5% | 12% | 11% | 
13 | CC1CCN(Cc2c(-c3ccc(Br)cc3)no[n+]2[O-])CC1 | 19% | -2% | -7% | 
14 | CC1CCN(Cc2c(-c3ccc(C(F)(F)F)cc3)no[n+]2[O-])CC1 | 0% | 10% | -9% | 
15 | CC1CCN(Cc2no[n+]([O-])c2-c2ccc(C(F)(F)F)cc2)CC1 | -22% | -16% | 2% | 
16 | CC1CCN(Cc2c(-c3ccccc3)no[n+]2[O-])CC1 | 16% | 19% | 9% | 
17 | COc1ccc(-c2no[n+]([O-])c2CN2CCC(C)CC2)cc1 | -1% | 10% | 14% | 
18 | CC1CCN(Cc2c(-c3ccc(Cl)cc3)no[n+]2[O-])CC1 | 25% | 7% | 35% | 
19 | CC1CCN(Cc2no[n+]([O-])c2-c2ccc(OC(F)F)cc2)CC1 | 53% | 61% | 67% | 
